From ChEMBL document CHEMBL4138318, “Discovery of 5-Cyano-6-phenylpyrimidin Derivatives Containing an Acylurea Moiety as Orally Bioavailable Reversal Agents against P-Glycoprotein-Mediated Mutidrug Resistance” (J Med Chem, 2018)
Calls of active or inactive are those of the source. The rule behind the calls is not given here.

How the values were obtained:
[1] = Cytotoxicity against human SW620 cells assessed as survival at 2 uM after 72 hrs by MTT assay relative to control; format: cell-based, SW-620; details: read-out: Survival
[2] = tested on: SW-620; experiment: Inhibition of [3H]-paclitaxel efflux in human SW620 cells up to 4 uM preincubated for 4 hrs followed by [3H]-paclitaxel addition for 2 hrs measured after 120 mins by liquid scintillation counting method; format: functional, cell-based
Procedure, shortened: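 After 2 h loading with 0.1 µM [3H]-paclitaxel (following 4 h compound pre-exposure), SW620 or SW620/AD300 cells moved to label-free medium for a 2 h efflux phase; samples taken at 0, 30, 60 and 120 min and radioactivity counted by liquid scintillation. Three independent assays, mean ± SD.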

[3] = biological target: T1, ATP-dependent translocase ABCB1 (Homo sapiens, UniProt P08183); experiment: Inhibition of ABCB1 in human SW620/AD300 cells assessed as intracellular accumulation of [3H]-paclitaxel up to 4 uM preincubated for 4 hrs followed by [3H]-paclitaxel addition measured after 2 hrs by liquid scintillation counting method; format: cell-based
T1 sequence (P08183 whole entry): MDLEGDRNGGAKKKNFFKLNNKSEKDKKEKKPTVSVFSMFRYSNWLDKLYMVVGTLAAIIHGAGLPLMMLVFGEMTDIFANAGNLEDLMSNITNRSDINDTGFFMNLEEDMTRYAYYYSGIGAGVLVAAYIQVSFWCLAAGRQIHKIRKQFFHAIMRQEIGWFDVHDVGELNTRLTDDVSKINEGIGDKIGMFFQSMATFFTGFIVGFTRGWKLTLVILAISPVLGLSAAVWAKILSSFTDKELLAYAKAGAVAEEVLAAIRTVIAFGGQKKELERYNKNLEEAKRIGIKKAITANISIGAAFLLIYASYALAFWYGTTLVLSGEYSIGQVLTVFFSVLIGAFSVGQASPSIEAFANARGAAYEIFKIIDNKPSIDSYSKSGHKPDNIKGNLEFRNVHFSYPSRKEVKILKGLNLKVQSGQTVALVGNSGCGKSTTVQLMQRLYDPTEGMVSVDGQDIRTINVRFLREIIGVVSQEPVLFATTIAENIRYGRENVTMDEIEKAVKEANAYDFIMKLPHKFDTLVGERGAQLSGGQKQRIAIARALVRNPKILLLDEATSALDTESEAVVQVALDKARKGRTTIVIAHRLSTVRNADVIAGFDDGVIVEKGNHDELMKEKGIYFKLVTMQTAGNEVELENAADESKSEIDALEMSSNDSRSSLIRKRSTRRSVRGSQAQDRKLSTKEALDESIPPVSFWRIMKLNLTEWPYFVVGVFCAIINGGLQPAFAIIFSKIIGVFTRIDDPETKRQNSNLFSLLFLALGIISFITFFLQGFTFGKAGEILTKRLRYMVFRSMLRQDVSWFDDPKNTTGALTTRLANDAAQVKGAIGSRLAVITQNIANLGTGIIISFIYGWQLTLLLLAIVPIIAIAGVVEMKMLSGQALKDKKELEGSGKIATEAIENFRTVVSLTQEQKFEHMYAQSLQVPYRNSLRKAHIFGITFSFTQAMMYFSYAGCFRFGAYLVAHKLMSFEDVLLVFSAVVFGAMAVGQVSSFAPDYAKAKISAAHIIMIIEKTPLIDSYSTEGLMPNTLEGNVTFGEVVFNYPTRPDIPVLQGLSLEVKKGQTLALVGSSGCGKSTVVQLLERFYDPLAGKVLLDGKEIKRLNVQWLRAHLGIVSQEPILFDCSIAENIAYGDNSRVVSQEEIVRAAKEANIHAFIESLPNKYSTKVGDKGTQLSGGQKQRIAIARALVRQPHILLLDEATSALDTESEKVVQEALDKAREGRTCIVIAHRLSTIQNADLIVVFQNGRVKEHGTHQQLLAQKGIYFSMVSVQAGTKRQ
Procedure, shortened: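 Cells pre-exposed with or without compound at various concentrations 4 h at 37°C, then 0.1 µM [3H]-paclitaxel added for 2 h in continued presence of treatment; washed three times in cold PBS, lysed, radioactivity counted by liquid scintillation. Mean ± SD of three independent assays.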

[4] = biological target: T1, ATP-dependent translocase ABCB1; experiment: Inhibition of ABCB1 (unknown origin) expressed in HEK293 cells assessed as potentiation of vincristine-induced cytotoxicity by measuring fold reduction in vincristine IC50 at 1 uM preincubated for 4 hrs followed by vincristine addition measured after 72 hrs by MTT assay; format: cell-based
[5] = biological target: T1, ATP-dependent translocase ABCB1; experiment: Inhibition of ABCB1 in human SW620/AD300 cells assessed as potentiation of paclitaxel-induced cytotoxicity by measuring fold reduction in paclitaxel IC50 at 0.5 uM after 72 hrs by MTT assay; format: cell-based
Procedure, shortened: (§1)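 SW620/AD300 cells (~5×10^3/well) treated with graded paclitaxel with or without modulator (2 µM, or 0.5-2 µM in dose series; 0.1% DMSO solvent control) for 72 h; MTT (5 mg/mL stock) added 4 h, absorbance 490 nm. IC50 as mean ± SD of three independent runs; reversal fold = paclitaxel IC50 without/with modulator.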

[6] = biological target: T1, ATP-dependent translocase ABCB1; experiment: Inhibition of ABCB1 in human SW620/AD300 cells assessed as accumulation of rhodamine 123 preincubated for 4 hrs followed by rhodamine 123 addition measured after 30 mins by flow cytometry; format: cell-based; details: 0.5 h
[7] = biological target: Multidrug resistance-associated protein 1 (Homo sapiens, UniProt P33527); experiment: Inhibition of ABCC1 (unknown origin) expressed in HEK293 cells assessed as potentiation of vincristine-induced cytotoxicity by measuring fold reduction in vincristine IC50 at 1 uM preincubated for 4 hrs followed by vincristine addition measured after 72 hrs by MTT assay; format: cell-based
Multidrug resistance-associated protein 1, sequence (P33527 whole entry): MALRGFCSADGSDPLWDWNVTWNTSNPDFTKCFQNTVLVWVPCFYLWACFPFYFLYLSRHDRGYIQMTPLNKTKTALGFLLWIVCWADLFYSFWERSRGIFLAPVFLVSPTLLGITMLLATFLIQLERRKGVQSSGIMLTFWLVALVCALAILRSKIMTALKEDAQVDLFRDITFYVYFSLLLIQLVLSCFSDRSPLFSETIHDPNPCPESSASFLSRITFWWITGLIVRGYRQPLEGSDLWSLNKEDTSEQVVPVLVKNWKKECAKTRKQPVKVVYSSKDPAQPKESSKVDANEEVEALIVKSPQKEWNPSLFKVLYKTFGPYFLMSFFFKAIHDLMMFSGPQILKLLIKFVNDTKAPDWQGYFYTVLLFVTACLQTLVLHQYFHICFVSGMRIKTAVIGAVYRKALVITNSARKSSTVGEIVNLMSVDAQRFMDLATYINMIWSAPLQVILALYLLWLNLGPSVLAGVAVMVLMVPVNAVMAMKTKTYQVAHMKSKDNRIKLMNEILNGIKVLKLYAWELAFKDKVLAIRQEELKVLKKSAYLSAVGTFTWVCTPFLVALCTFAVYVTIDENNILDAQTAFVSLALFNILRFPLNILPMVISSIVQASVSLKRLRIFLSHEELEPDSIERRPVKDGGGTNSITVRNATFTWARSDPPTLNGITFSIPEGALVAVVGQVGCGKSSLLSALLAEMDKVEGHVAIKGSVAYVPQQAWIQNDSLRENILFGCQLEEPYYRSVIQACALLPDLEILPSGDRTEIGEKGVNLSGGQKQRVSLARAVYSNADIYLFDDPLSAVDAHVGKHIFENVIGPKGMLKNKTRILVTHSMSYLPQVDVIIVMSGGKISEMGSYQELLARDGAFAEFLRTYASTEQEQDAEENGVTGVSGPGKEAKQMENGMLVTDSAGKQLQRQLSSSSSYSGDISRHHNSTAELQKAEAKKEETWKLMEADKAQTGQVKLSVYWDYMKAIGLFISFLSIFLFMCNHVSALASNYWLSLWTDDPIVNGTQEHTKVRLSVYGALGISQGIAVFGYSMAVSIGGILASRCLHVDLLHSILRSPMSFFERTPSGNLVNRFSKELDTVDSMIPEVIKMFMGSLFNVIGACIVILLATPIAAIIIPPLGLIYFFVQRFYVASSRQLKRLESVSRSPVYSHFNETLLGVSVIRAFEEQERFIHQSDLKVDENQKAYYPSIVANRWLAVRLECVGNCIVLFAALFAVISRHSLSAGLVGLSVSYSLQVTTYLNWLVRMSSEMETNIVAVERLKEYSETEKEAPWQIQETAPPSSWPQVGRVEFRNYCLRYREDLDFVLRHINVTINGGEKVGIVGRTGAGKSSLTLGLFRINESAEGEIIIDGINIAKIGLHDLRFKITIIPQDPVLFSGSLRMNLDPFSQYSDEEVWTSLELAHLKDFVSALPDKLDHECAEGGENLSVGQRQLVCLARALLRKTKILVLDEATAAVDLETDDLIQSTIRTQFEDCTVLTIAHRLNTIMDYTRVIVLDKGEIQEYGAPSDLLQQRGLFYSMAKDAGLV
Procedure, shortened: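 KB-CV60 and HEK293/ABCC1 cells (transfected line kept in 2 mg/mL G418) given graded vincristine with or without modulator for 72 h; MK571 25 µM reference; viability by MTT read at 490 nm. IC50 from three independent repeats, mean ± SD; reversal fold = vincristine IC50 ratio without/with modulator.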

[8] = biological target: T1, ATP-dependent translocase ABCB1; experiment: Stimulation of human ABCB1 ATPase activity expressed in high-five insect cell membrane vesicles assessed as compound concentration required for 50% stimulation by colorimetric analysis; details: read-out: Activity
Procedure, shortened: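 Vanadate-sensitive ABCB1 ATPase activity in High Five insect cell membrane vesicles, measured with a commercial ATPase kit under a modified protocol; compound tested across 0-40 µM; maximal fold stimulation and concentration giving 50% stimulation derived.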

[9] = biological target: T1, ATP-dependent translocase ABCB1; experiment: Inhibition of ABCB1 in human SW620/AD300 cells assessed as potentiation of paclitaxel-induced cytotoxicity by measuring fold reduction in paclitaxel IC50 at 2 uM after 72 hrs by MTT assay relative to paclitaxel alone; format: cell-based; procedure, shortened: as §1
[10] = biological target: T1, ATP-dependent translocase ABCB1; experiment: Inhibition of ABCB1 in human SW620/AD300 cells assessed as potentiation of paclitaxel-induced cytotoxicity after 72 hrs by MTT assay; format: cell-based; procedure, shortened: as §1

COc1cc(-c2nc(SCC(=O)NC(=O)Nc3ccccn3)nc(Nc3cccc(Cl)c3)c2C#N)cc(OC)c1OC
viability at 72 h, 2 µM [1]: > 90% | inhibition [2]: inactive | inhibition (INH) [3]: Active | fold change (FC) [4]: 9.75 | fold change (FC) [5]: 72.17 | inhibition (INH) [6]: Dose-dependent effect | fold change (FC) [7]: 1.14 | EC50 [8]: 970 nM | fold change (FC) [9]: 837.2 | inhibition (INH) [10]: Dose-dependent effect
